Assay [1] addresses T1, 5-hydroxytryptamine receptor 1A (Rattus norvegicus, UniProt P19327).
T1 sequence (P19327 whole entry): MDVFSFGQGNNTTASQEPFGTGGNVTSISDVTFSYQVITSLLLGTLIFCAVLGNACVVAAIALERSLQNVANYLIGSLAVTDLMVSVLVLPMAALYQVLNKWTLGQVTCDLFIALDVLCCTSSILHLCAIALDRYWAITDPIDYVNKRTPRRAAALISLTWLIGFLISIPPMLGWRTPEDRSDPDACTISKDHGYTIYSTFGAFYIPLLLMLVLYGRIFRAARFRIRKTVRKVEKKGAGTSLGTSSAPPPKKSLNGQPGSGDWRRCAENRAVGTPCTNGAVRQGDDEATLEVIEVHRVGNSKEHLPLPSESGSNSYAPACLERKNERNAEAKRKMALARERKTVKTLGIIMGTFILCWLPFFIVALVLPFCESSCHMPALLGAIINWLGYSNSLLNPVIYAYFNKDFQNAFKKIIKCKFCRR
Nature of the assay: Ability to bind to central serotonin 5-hydroxytryptamine 1A receptor in vitro in hippocampus of the rat brain using [3H]8-OH-DPAT radioligand. Format: tissue-based. The procedure, abridged:
(§1)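 Competition binding in rat brain tissue: hippocampus with [3H]-8-OH-DPAT (5-HT1A); cortex with [3H]-ketanserin (5-HT2A) or [3H]-prazosin (α1). Ki from at least three experiments using 10–14 concentrations (10⁻¹⁰–10⁻⁵ M), each in triplicate.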

The target in assay [2] is 5-hydroxytryptamine receptor 2A (Rattus norvegicus, UniProt P14842). Kind of assay: Ability to bind to central serotonin 5-hydroxytryptamine 2A receptor in vitro in cortex of the rat brain using [3H]ketanserin radioligand. The format is tissue-based. Put shortly: as §1
5-hydroxytryptamine receptor 2A, sequence (P14842 whole entry): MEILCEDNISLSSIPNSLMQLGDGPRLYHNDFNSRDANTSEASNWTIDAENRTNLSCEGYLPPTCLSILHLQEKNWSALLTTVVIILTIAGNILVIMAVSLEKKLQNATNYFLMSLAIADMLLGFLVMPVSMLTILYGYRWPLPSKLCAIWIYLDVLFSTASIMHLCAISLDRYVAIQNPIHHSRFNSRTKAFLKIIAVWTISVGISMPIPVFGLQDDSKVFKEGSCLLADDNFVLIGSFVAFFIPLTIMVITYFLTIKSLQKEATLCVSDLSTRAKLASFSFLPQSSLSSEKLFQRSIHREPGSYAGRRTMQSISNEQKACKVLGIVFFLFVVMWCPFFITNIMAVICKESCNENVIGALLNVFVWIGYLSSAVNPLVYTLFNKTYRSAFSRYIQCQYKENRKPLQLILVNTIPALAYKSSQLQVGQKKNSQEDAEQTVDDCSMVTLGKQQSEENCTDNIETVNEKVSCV
For assay [3], the target named is T2, Adrenergic receptor alpha-1 (Rattus norvegicus, UniProt P15823+P23944+P43140).
T2 sequence (P15823 whole entry): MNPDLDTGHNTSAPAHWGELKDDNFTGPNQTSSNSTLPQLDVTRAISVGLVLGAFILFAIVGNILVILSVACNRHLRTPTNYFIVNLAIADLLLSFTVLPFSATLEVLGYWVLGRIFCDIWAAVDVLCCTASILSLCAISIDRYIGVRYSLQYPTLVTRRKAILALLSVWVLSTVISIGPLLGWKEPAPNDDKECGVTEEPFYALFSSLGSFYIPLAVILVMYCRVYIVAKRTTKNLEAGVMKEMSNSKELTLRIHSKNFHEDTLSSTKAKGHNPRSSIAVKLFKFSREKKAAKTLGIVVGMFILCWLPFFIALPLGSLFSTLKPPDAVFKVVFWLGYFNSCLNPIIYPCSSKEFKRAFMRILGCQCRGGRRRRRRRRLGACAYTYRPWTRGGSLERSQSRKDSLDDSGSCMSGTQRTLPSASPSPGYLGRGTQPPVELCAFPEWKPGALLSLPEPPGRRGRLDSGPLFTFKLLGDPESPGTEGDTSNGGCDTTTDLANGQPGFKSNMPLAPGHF
T2 sequence (P23944 whole entry): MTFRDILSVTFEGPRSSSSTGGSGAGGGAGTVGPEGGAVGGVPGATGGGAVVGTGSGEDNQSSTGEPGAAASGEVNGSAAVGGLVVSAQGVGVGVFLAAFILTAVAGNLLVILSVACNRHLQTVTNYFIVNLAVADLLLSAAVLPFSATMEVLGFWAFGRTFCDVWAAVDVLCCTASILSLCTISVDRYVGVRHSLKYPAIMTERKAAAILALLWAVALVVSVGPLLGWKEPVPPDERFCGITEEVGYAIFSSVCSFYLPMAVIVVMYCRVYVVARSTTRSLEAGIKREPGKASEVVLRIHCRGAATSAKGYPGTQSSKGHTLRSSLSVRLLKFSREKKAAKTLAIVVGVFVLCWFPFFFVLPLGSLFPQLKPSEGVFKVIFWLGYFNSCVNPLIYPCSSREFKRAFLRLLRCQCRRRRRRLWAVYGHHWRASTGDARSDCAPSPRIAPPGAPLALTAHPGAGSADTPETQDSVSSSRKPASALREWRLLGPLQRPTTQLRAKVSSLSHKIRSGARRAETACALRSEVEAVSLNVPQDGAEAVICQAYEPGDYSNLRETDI
T2 sequence (P43140 whole entry): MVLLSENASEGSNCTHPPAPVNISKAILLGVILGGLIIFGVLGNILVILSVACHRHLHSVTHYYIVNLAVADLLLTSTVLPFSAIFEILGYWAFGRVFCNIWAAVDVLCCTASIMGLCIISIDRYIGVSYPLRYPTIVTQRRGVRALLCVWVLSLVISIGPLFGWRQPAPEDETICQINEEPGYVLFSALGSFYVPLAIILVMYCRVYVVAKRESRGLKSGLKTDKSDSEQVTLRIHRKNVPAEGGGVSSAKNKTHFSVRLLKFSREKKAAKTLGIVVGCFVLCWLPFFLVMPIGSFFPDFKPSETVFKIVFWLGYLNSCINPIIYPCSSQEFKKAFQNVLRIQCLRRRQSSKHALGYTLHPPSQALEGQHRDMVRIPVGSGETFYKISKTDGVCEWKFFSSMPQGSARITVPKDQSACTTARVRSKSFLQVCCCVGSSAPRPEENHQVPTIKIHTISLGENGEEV
Kind of assay: Ability to bind to alpha-1 adrenergic receptor in vitro in cortex of the rat brain using [3H]prazosin radioligand. Format: tissue-based. The procedure, abridged: as §1

In the next assay the target is D(2) dopamine receptor (Rattus norvegicus, UniProt P61169). Kind of assay: Ability to bind to Dopamine receptor D2 in vitro in rat sriatal membranes using [3H]spiperone radioligand. Format: cell membranes. Put shortly: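 Rat striatal membranes with [3H]spiperone; ketanserin 50 nM in buffer to block 5-HT2A binding; nonspecific binding with (±)-butaclamol 5 μM; 50 mM potassium phosphate pH 7.4; 37 °C, 30 min; vacuum filtration onto glass fiber, scintillation counting. Ki via Cheng-Prusoff from ≥3 experiments, 10 concentrations in triplicate.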
D(2) dopamine receptor, sequence (P61169 whole entry): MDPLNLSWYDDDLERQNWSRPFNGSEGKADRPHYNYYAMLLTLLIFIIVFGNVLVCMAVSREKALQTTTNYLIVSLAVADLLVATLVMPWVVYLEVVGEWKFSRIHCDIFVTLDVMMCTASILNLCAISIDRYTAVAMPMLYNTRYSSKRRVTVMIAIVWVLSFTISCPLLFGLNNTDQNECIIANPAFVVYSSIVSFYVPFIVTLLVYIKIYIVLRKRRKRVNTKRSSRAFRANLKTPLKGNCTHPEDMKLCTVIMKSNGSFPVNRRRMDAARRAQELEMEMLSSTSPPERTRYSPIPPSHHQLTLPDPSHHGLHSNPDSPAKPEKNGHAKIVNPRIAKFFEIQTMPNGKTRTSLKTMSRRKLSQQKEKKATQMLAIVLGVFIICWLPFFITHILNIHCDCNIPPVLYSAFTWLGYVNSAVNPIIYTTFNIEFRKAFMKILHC

Assay [4] has as its target T3, 5-hydroxytryptamine receptor 1A (Mus musculus) (UniProt Q64264).
T3 sequence (whole entry): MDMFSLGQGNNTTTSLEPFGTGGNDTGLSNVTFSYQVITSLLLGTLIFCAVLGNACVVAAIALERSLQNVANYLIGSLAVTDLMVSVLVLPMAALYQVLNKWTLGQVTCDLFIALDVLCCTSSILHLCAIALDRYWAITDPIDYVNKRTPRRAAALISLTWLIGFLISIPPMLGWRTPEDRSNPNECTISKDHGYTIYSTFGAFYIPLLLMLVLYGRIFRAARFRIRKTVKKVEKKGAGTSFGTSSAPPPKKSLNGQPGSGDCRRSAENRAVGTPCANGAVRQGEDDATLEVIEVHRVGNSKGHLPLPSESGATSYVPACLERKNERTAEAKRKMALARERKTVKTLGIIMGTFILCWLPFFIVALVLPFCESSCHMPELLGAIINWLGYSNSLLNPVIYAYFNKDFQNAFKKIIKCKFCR
Kind of assay: The hypothermia produced in mice was regarded as a measure of presynaptic 5-HT1A receptor agonistic activity; Agonist. Format: functional. To be noted: filed as agonist.

Assay [5] has as its system Rattus norvegicus. Kind of assay: Effect of compound administered 60 min before the test in the forced swimming test in Rat (8 rats per group) at 10 mg/kg. The format is functional. The procedure, abridged: (§2)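 Male Wistar rats, n=8/group; forced swim per Porsolt: 15 min pretest in cylinders with 15 cm water at 25 °C, retest 24 h later; total immobility over 5 min. Drug ip 60 min before test; imipramine in saline, test compound suspended in 1% Tween 80; Dunnett test vs vehicle.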

Assay [6] deals with Rattus norvegicus. Kind of assay: Effect of compound administered 60 min before the test in the forced swimming test in Rat (8 rats per group) at 20 mg/kg. Format: functional. The procedure, abridged:
as §2

Assay [7] concerns Rattus norvegicus. Kind of assay: Effect of compound administered 60 min before the test in the forced swimming test in Rat (8 rats per group) at 5 mg/kg. The format is functional. Put shortly:
as §2

Assay [8] relates to Rattus norvegicus. Kind of assay: Effect of Compound administered 60 min before the test in the conflict drinking test in rat (n = 8 rats/group) at 5 mg/kg. Format: functional. Put shortly: (§3)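 Male Wistar rats (250-300 g), compound suspended in 1% aqueous Tween 80, given ip (2 mL/kg) 60 min before test. Rats adapted 10 min to chamber, water-deprived 24 h, readapted 10 min with bottle, 30 min home-cage drinking, deprived another 24 h. After 30 s free drinking, licks punished by 0.5 mA shock; shocks accepted in 5 min counted. n=8/group; ANOVA with Dunnett test.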

Assay [9] deals with Rattus norvegicus. Kind of assay: Effect of compound administered 60 min before the test in the forced swimming test in Rat (8 rats per group) at 30 mg/kg. Format: functional. The procedure, abridged:
as §2

Assay [10] has as its system Rattus norvegicus. Kind of assay: Effect of compound administered 60 min before the test in the forced swimming test in Rat (8 rats per group) at 40 mg/kg. Format: functional. Put shortly:
as §2

For the next assay, the species on record is Mus musculus. Kind of assay: Ability to inhibit 8-OH-DPAT-induced hypothermia was taken as a measure of presynaptic antagonistic activity; Antagonist. Format: functional, organism-based. Conditions: filed as antagonist.
Assay [11] has as its target T3, 5-hydroxytryptamine receptor 1A (Mus musculus). Nature of the assay: Compound was tested for hypothermia with the activation of presynaptic 5-HT1A receptor agonist (8-OH-DPAT) in mice; Antagonist. Conditions: filed as antagonist. The format is functional.
Assay [12] has as its system Rattus norvegicus. Kind of assay: Effect of Compound administered 60 min before the test in the conflict drinking test in rat (n = 8 rats/group) at 2.5 mg/kg. The format is functional. The procedure, abridged:
as §3

The text below walks through data of ChEMBL document CHEMBL1137076, “New arylpiperazine 5-HT(1A) receptor ligands containing the pyrimido[2,1-f]purine fragment: synthesis, in vitro, and in vivo pharmacological evaluation” (J Med Chem, 2004).

The structures appear in SMILES notation. Values joined by “and” are separate entries in the source; they are usually repeats but may differ in a detail not shown here. Equal values may be shown once.

As a reminder, the Ki is a dissociation constant, usually derived from enzyme kinetics or from competition with a known ligand. Lower therefore signals tighter binding.

For `Cn1c(=O)c2c(nc3nc(NCCCN4CCN(c5ccccc5)CC4)c(Br)cn32)n(C)c1=O`, the Ki came out at 11 nM in assay [1], 297 nM in [2], 11 nM in assay [3] and 414 nM at D(2) dopamine receptor. For the same compound, in assay [4], the Functional profile result was “Agonist”. For the same compound, the Effect in the assay on Rattus norvegicus [5] turned out to be 64.4%; with Rattus norvegicus [6], 69.6%; in the assay with Rattus norvegicus [7] it was 73.1%; in the assay on Rattus norvegicus [8], 491.9%. In addition, the values for the Immobility time in the assay on Rattus norvegicus [5], in the assay with Rattus norvegicus [6] and with Rattus norvegicus [7] were 153.1 s, 165.6 s and 173.9 s, respectively. Besides, the “No. of shocks accepted/5 min” value with Rattus norvegicus [8] worked out at 36.4.

Consider `CN(C)CCCN1c2ccccc2CCc2ccccc21` [IMIPRAMINE], for which the Effect with Rattus norvegicus [6] is 81.9%; with Rattus norvegicus [9] it was 63.3%; in the assay with Rattus norvegicus [10], 52.7%. In addition, the figures for the Immobility time in the assay with Rattus norvegicus [6], with Rattus norvegicus [9] and in the assay with Rattus norvegicus [10] were 155 s, 120.4 s and 99.7 s, respectively.

For `Cn1c(=O)c2c(nc3nc(NCCN4CCN(c5ccccc5)CC4)ccn32)n(C)c1=O`, the Ki in assay [1] stood at 11.5 nM; in assay [2], 326 nM. For the same compound, the Functional profile entry (in the assay listed under Mus musculus; in [11]) was “Antagonist” each time.

For the compound `CN1C(=O)CN=C(c2ccccc2)c2cc(Cl)ccc21` [DIAZEPAM], in the assay with Rattus norvegicus [12], the Effect was 306.5% and 685.7%; the “No. of shocks accepted/5 min” value was 23.6 and 52.8. Further, in the assay on Rattus norvegicus [8], the Effect came out at 533.8% and the “No. of shocks accepted/5 min” value was 41.1.
